As a reminder, the inhibition is the relative decrease from the control value, in per cent. As usually defined, the Ki is a dissociation constant, usually derived from enzyme kinetics or from competition with a known ligand.

We go through one compound from ChEMBL document CHEMBL3871264, “Design of a novel thiophene inhibitor of 15-lipoxygenase-1 with both anti-inflammatory and neuroprotective properties” (Eur J Med Chem, 2016).

Experiment [1] concerns the target T1, Polyunsaturated fatty acid lipoxygenase ALOX15 (Mus musculus) (UniProt P39654).
T1 sequence (whole entry): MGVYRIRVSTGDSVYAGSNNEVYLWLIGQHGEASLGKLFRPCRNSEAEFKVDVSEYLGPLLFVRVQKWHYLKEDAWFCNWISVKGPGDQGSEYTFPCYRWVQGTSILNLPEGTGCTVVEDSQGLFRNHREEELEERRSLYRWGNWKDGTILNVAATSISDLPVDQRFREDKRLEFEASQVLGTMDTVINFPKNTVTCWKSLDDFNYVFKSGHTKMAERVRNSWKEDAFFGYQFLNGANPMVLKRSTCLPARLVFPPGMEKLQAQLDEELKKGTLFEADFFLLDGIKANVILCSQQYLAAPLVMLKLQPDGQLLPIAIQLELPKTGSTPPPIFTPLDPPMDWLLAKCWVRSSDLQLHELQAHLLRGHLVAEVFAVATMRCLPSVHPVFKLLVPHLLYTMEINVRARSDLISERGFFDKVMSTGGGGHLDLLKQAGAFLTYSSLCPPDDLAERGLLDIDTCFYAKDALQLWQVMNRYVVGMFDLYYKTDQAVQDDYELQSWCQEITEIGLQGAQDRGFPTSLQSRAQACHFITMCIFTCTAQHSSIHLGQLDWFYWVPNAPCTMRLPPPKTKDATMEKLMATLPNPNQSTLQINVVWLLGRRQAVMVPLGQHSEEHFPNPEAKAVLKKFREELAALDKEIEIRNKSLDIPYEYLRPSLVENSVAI
Nature of the experiment: Inhibition of 15-LOX-1 in mouse HT22 cells assessed as protection against glutamate-induced cell death by measuring increase in cell viability at 10 uM incubated up to 8 hrs following glutamate challenge by MTT assay. The format is cell-based. Conditions: HT-22. In a few lines: (§1)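 HT-22 cells were seeded at 8x10^3 per well and incubated overnight. They were challenged with 4 mM glutamate in DMEM/10% FCS. Inhibitor was given either with glutamate (1-20 µM; PD146176 at 1 µM) or added at 5 or 10 µM 2, 4, 6 or 8 h after glutamate. After 14-16 h, MTT was added at 0.5 mg/mL for 1 h at 37 °C. Formazan was dissolved in DMSO and read at 570 nm minus 630 nm background, expressed relative to control. Three experiments were run with 6-8 replicates each.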
For orientation: Formazan colour is commonly taken as a measure of viable cells.

Experiment [2] has as its target T2, Polyunsaturated fatty acid lipoxygenase ALOX15 (Homo sapiens, UniProt P16050).
T2 sequence (P16050 whole entry): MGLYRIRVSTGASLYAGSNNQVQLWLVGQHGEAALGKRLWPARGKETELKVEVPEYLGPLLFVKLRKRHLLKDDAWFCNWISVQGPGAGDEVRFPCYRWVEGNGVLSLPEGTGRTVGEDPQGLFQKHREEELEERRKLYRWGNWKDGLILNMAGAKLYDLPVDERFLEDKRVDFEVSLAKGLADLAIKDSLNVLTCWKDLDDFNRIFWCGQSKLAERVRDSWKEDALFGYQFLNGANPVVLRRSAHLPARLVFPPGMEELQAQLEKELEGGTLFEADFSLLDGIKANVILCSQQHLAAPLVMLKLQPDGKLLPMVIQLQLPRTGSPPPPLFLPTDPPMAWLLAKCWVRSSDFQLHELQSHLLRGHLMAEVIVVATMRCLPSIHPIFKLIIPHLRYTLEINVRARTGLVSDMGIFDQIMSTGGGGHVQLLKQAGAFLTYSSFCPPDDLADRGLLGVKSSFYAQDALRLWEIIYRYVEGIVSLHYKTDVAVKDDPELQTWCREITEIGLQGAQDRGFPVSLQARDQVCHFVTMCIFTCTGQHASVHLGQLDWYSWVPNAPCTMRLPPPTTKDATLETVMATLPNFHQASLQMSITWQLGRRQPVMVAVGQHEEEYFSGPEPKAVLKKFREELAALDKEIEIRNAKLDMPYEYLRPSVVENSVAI
Nature of the experiment: Competitive inhibition of human 15-LOX-1 assessed as reduction in conversion of linoleic acid to 13(S)-HpODE incubated for 10 mins followed by linoleic acid addition by Lineweaver-Burk plot analysis.

For experiment [3], the target named is T1, Polyunsaturated fatty acid lipoxygenase ALOX15 (Mus musculus). The experiment is described as follows: Inhibition of 15-LOX-1 in mouse HT22 cells assessed as protection against glutamate-induced cell death by measuring increase in cell viability up to 20 uM cotreated with glutamate for 14 to 16 hrs by MTT assay. The format is cell-based. The following applies: HT-22. The method in brief:
as §1

The target is the same in experiment [4]. Nature of the experiment: Inhibition of 15-LOX-1 in C57bl/6 mouse precision-cut lung slices assessed as reduction in LPS-stimulated IL-6 mRNA expression level at 50 uM incubated for 20 hrs followed by LPS stimulation for 4 hrs in presence of linoleic acid by RT-qPCR analysis. The method in brief:
(§2)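 Lung slices, 250 μm, were cut from agarose-filled lungs of male C57bl/6 mice aged 8-10 weeks and cultured at 37 °C in 5% CO2 in supplemented DMEM, 3 slices per well. Inhibitor was given for 20 h with 10 μM linoleic acid. For the last 4 h, 10 ng/ml LPS plus 10 ng/ml IFNγ were added. Read-out was RT-qPCR (10 ng cDNA, GAPDH assay included), in duplicate or triplicate wells, as fold change versus LPS/linoleic acid control, with 4-6 independent experiments.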
In general terms: In qPCR the cycle at which signal appears reflects the starting amount.

Experiment [5] shares this target. The experiment is described as follows: Inhibition of 15-LOX-1 in mouse HT22 cells assessed as inhibition of glutamate-induced superoxide production in mitochondria at 10 uM incubated for 14 to 16 hrs by mitoSOX staining based FACS analysis. The following applies: HT-22. The method in brief: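 HT-22 cells were seeded at 5x10^4 per well and incubated overnight. They were then given 4 mM glutamate with or without 10 µM inhibitor or 1 µM PD146176 for 14-16 h. Cells were stained with MitoSOX at 2.5 µM final for 30 min at 37 °C, and fluorescence intensity was measured by flow cytometry (488 nm excitation). At least 3 experiments were run, each in triplicate.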
In general terms: A flow cytometer gives signals particle by particle.

Experiment [6] shares this target. Nature of the experiment: Inhibition of 15-LOX-1 in C57bl/6 mouse precision-cut lung slices assessed as reduction in LPS-stimulated IL-12b mRNA expression level at 5 uM incubated for 20 hrs followed by LPS stimulation for 4 hrs in presence of linoleic acid by RT-qPCR analysis. In a few lines: as §2
For experiment [7] the target is unchanged. The experiment is described as follows: Inhibition of 15-LOX-1 in C57bl/6 mouse precision-cut lung slices assessed as reduction in LPS-stimulated IL-8 mRNA expression level at 50 uM incubated for 20 hrs followed by LPS stimulation for 4 hrs in presence of linoleic acid by RT-qPCR analysis. In a few lines:
as §2

For experiment [8] the target is unchanged. The experiment is described as follows: Inhibition of 15-LOX-1 in C57bl/6 mouse precision-cut lung slices assessed as reduction in LPS-stimulated IL-12b mRNA expression level at 50 uM incubated for 20 hrs followed by LPS stimulation for 4 hrs in presence of linoleic acid by RT-qPCR analysis. The method in brief: as §2
For experiment [9], the target named is T3, Polyunsaturated fatty acid lipoxygenase ALOX15 (Homo sapiens) (UniProt P16050).
T3 sequence (whole entry): T2 sequence (P16050 whole entry)
The experiment is described as follows: Competitive inhibition of human 15-LOX-1 assessed as apparent Vmax at 15 uM by Lineweaver-Burk plot analysis (reference value: 1.6 +/- 0.2 10^-4abs/s). The method in brief: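 Purified enzyme activity was read as UV absorbance at 234 nm of the product formed from linoleic acid substrate, in 96-well format. Substrate-dependence runs were done with and without inhibitor. Apparent Km and Vmax were derived from Lineweaver-Burk plots.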

Activity calls are given as the source filed them. The calls are words filed in the database; no cut-off is given here.

On to `CCCCNC(=O)c1cc(-c2ccccc2)sc1N`, for which the inhibition entry in experiment [1], in experiment [5] and in [6] was “Active” throughout. Besides, the Ki in experiment [2] was 3.3 µM. The inhibition result in experiment [3] is “Dose-dependent effect”; in [4], 50%; in experiment [7], 50%; in [8], 50%. The Vmax(app) in experiment [9] was 1.6 ×10⁻⁴ abs/s.
